Active and inactive are the calls of the source. No cut-off for these calls is given here.
What was measured:
[1] = molecular target: T1, Metabotropic glutamate receptor 4 (Homo sapiens, UniProt Q14833); assay: Activity at human mGluR4 receptor expressed in CHO cells assessed as effect on calcium mobilization; format: functional, cell-based
[2] = molecular target: Metabotropic glutamate receptor 4 (Rattus norvegicus) (UniProt P31423); assay: Activity at rat mGluR4 expressed in HEK293 cells coexpressing Gqi5 protein assessed as fold shifting of glutamate-induced response to left at 30 uM; format: cell-based
[3] = molecular target: T1, Metabotropic glutamate receptor 4; assay: Activity at human mGluR4 receptor expressed in CHO cells assessed as effect on calcium mobilization relative to glutamate; format: functional, cell-based
[4] = molecular target: T1, Metabotropic glutamate receptor 4; assay: Activity at human mGluR4 expressed in CHO cells coexpressing Gqi5 protein assessed as fold shifting of glutamate-induced response to left at 30 uM; format: cell-based
[5] = molecular target: Metabotropic glutamate receptor 4 (Rattus norvegicus, UniProt P31423); assay: Activity at rat mGluR4 receptor expressed in HEK293 cells assessed as effect on thallium flux
[6] = molecular target: Metabotropic glutamate receptor 4 (Rattus norvegicus) (UniProt P31423); assay: Activity at rat mGluR4 receptor expressed in HEK293 cells assessed as effect on thallium flux relative to glutamate; format: cell-based
Plasma [7] = assay: AUC in Sprague-Dawley rat plasma at 10 mg/kg, ip; format: ADME, organism-based; design: dose 10 mg/kg, route intraperitoneal; settings: in vivo
Plasma [8] = assay: Fraction unbound in rat plasma by at […]; format: ADME, cell-free
[9] = molecular target: Metabotropic glutamate receptor 2 (Homo sapiens) (UniProt Q14416); assay: Activity at human mGluR2
Brain = assay: Half life in Sprague-Dawley rat brain at 10 mg/kg, ip; format: ADME, organism-based; design: dose 10 mg/kg, route intraperitoneal; settings: in vivo
Outline: (§1)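 Rats dosed intraperitoneally at 10mg/kg with the hydrochloride salt, given as an aqueous microsuspension containing 10% tween 80. Compound levels in brain and plasma were measured at 0.5, 1 and 8 h after administration.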

Plasma [10] = assay: Cmax in Sprague-Dawley rat plasma at 10 mg/kg, ip; format: ADME, organism-based; design: dose 10 mg/kg, route intraperitoneal; settings: in vivo
Plasma [11] = assay: Fraction unbound in human plasma by at […]; format: ADME, cell-free
[12] = Metabolic stability in rat liver microsomes after 1 hr; format: ADME, Microsome; settings: read-out: Stability
[13] = molecular target: Metabotropic glutamate receptor 5 (Homo sapiens) (UniProt P41594); assay: Activity at human mGluR5
[14] = Cmax in Sprague-Dawley rat brain at 10 mg/kg, ip; format: ADME, organism-based; design: dose 10 mg/kg, route intraperitoneal; outline: as §1
[15] = Metabolic stability in human liver microsomes after 1 hr; format: ADME, Microsome; settings: read-out: Stability
[16] = AUC in Sprague-Dawley rat brain at 10 mg/kg, ip; format: ADME, organism-based; design: dose 10 mg/kg, route intraperitoneal; outline: as §1
[17] = molecular target: Metabotropic glutamate receptor 1 (Homo sapiens) (UniProt Q13255); assay: Activity at human mGluR1
Plasma [18] = assay: Half life in Sprague-Dawley rat plasma at 10 mg/kg, ip; format: ADME, organism-based; design: dose 10 mg/kg, route intraperitoneal; settings: in vivo; outline: as §1
[19] = Apparent oral clearance in Sprague-Dawley rat at 10 mg/kg, ip; format: ADME, organism-based; design: dose 10 mg/kg; settings: in vivo; outline: as §1
[20] = molecular target: Metabotropic glutamate receptor 3 (Homo sapiens) (UniProt Q14832); assay: Activity at human mGluR3
[21] = molecular target: Metabotropic glutamate receptor 7 (Homo sapiens) (UniProt Q14831); assay: Activity at human mGluR7
[22] = molecular target: Metabotropic glutamate receptor 8 (Homo sapiens) (UniProt O00222); assay: Activity at human mGluR8 assessed as fold shifting of glutamate-induced response to left

Chain of Metabotropic glutamate receptor 2 (Homo sapiens) (Q14416 19-872 limits assumed): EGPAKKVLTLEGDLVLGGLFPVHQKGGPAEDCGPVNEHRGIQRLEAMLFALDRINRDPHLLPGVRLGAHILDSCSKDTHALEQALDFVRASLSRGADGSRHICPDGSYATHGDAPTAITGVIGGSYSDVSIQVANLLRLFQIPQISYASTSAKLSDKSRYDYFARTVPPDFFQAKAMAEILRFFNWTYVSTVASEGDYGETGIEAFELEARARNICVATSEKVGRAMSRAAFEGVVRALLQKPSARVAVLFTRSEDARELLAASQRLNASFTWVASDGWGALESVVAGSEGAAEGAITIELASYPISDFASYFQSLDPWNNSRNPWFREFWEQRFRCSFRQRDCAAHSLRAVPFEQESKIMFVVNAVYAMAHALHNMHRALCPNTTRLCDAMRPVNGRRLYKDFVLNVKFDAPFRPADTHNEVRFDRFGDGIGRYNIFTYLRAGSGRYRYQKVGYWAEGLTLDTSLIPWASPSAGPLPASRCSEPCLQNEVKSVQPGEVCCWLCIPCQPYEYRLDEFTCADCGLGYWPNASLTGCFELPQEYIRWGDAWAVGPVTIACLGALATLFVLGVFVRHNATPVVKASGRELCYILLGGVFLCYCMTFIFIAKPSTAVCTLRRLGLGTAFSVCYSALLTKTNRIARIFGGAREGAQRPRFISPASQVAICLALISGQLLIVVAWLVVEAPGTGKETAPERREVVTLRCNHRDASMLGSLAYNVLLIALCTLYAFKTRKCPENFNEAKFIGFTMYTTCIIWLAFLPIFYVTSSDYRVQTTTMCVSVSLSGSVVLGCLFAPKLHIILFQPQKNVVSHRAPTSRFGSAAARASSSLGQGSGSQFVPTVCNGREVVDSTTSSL
Chain of Metabotropic glutamate receptor 3 (Homo sapiens) (Q14832 23-879 limits assumed): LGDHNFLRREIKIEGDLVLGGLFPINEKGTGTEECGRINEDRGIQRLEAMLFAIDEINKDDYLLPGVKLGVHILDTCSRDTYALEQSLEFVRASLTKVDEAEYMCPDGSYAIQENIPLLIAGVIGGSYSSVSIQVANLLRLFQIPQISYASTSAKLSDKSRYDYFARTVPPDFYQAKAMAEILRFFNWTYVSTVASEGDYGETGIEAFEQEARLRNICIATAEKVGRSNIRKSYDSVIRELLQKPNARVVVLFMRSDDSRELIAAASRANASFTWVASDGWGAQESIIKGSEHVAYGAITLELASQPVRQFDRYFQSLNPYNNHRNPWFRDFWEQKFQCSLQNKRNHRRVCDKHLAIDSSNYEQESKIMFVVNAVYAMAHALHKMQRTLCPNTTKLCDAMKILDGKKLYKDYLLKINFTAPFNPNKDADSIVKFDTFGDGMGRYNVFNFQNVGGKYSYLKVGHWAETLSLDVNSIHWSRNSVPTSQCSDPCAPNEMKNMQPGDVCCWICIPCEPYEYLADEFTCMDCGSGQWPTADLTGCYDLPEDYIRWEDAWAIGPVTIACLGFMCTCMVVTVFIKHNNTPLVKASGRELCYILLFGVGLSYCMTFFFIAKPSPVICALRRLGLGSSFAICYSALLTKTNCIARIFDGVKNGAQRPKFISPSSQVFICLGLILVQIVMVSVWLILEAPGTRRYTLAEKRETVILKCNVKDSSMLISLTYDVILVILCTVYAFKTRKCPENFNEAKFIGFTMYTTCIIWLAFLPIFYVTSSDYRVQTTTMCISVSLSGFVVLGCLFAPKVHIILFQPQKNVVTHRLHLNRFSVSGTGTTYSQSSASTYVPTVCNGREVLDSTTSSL
Chain of Metabotropic glutamate receptor 1 (Homo sapiens) (Q13255 19-1194 limits assumed): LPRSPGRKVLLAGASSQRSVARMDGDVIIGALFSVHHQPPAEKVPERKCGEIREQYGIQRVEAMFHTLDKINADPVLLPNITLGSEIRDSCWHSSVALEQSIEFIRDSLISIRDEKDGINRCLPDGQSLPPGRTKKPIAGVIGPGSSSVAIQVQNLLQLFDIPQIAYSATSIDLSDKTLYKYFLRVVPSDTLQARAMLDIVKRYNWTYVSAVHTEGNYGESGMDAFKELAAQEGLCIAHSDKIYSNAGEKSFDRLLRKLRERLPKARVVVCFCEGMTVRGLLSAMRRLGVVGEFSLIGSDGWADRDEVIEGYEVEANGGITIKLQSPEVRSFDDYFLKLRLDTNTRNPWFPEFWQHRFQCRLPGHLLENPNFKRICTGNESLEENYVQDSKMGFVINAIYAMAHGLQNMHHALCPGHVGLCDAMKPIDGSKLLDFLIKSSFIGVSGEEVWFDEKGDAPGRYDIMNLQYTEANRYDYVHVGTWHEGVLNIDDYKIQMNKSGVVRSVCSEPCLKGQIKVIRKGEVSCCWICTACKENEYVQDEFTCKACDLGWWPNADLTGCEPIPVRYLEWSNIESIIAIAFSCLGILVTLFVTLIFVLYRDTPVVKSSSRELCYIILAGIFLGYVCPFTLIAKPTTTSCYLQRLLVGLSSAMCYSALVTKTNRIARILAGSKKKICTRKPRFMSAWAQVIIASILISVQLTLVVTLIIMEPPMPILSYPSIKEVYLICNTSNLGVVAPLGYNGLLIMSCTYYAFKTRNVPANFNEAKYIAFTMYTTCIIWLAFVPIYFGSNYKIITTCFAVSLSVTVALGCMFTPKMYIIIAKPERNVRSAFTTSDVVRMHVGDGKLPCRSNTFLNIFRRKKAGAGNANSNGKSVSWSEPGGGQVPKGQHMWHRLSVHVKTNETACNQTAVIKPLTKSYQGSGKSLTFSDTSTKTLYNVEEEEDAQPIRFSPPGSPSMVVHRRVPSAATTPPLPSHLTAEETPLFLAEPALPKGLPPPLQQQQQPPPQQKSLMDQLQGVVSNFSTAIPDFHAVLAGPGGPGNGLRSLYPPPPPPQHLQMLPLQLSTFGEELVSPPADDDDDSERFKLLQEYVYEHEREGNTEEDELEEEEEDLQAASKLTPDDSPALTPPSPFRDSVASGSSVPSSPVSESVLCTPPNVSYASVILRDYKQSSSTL
Chain of Metabotropic glutamate receptor 5 (Homo sapiens) (P41594 21-1212 limits assumed): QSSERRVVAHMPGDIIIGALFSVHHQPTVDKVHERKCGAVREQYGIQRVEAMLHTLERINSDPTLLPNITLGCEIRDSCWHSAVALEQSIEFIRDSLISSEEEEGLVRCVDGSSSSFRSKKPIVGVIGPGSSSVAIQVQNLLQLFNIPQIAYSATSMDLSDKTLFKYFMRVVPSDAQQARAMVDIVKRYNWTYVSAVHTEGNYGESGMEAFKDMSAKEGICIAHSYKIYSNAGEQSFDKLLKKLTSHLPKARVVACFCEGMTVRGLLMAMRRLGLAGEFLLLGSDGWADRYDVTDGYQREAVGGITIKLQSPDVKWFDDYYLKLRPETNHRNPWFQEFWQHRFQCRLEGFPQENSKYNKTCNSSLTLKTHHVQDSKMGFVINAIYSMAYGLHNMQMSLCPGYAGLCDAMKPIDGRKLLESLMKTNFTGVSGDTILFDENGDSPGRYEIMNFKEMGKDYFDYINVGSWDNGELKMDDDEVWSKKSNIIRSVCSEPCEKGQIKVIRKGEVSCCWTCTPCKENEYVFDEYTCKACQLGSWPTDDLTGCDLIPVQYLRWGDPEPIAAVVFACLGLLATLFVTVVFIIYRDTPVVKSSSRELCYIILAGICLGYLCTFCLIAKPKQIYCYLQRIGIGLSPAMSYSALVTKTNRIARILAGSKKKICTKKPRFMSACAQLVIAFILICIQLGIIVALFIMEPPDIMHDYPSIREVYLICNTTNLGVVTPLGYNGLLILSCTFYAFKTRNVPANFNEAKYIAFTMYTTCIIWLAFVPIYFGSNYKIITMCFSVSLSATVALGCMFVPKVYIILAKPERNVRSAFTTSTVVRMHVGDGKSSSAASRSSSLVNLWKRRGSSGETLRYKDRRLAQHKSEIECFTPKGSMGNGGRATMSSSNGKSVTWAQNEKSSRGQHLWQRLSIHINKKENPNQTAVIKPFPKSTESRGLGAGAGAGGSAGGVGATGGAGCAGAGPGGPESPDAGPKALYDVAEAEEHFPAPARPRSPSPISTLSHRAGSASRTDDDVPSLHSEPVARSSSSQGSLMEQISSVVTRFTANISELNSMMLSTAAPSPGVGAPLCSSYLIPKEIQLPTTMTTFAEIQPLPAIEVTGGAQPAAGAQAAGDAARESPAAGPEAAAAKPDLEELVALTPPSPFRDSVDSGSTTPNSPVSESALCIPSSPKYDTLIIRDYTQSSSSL
Chain of Metabotropic glutamate receptor 4 (Rattus norvegicus, UniProt P31423) (P31423 whole entry): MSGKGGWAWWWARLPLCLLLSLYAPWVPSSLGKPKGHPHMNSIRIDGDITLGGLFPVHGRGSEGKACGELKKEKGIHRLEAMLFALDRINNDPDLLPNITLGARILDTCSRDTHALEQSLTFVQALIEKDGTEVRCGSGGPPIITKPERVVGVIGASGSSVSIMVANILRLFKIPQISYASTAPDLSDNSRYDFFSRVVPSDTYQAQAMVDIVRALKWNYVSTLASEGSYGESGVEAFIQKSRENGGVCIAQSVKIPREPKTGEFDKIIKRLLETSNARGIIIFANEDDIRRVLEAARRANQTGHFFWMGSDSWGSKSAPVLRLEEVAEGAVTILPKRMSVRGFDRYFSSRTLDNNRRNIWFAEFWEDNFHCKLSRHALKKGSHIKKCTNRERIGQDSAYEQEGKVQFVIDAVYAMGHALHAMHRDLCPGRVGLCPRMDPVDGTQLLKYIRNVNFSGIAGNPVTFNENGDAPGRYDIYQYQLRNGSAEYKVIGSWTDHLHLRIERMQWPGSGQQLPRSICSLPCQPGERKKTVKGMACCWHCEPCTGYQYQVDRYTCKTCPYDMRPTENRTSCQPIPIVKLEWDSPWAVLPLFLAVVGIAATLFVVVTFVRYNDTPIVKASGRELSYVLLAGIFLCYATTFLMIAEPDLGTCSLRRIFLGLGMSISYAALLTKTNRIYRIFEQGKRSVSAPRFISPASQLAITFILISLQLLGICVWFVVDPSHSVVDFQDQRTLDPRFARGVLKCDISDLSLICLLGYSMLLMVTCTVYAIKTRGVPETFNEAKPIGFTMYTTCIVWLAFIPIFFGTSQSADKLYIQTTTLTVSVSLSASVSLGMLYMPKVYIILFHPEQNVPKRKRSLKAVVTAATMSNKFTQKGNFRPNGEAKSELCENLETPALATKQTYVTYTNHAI
Chain of Metabotropic glutamate receptor 4 (Rattus norvegicus) (P31423 whole entry): as above

Compound | EC50 [1] [nM] | Emax [3] [%] | EC50 [5] [nM] | Emax [6] [%] | other results
O=C(Nc1ccc(Cl)c(Cl)c1)c1cc2ccccc2o1 | > 10000 | – | – | – | –
O=C(Nc1ccc(Cl)c(Cl)c1)c1cnccn1 | > 10000 | – | – | – | –
O=C(Nc1ccc(Cl)c(Cl)c1)c1ccsc1 | > 10000 | – | – | – | –
O=C(Nc1cccc(Cl)c1)c1ccccn1 | 1100 | 227 | 290 | 124 | fold change (FC) [2]: 31.4; fold change (FC) [4]: 18.1
O=C(Nc1ccc(Cl)c(Cl)c1)c1ccc(Br)o1 | 4100 | 62 | – | – | –
O=C(Nc1ccc(Cl)c(Cl)c1)c1ccno1 | > 10000 | – | – | – | –
COc1ccc(NC(=O)c2ccccn2)cc1OC | > 5000 | 164 | 2400 | 102 | –
N#Cc1ccc(NC(=O)c2ccccn2)cc1C(F)(F)F | > 10000 | – | > 10000 | – | –
COc1cc(NC(=O)c2ccccn2)ccc1Cl | – | 182 | – | 109 | AUC (Plasma [7]): 173 ng·h/mL; Fu (Plasma [8]): 2.4%; Activity [9]: inactive; fold change (FC) [2]: 35.3; t1/2 (Brain): 9 min; Cmax (Plasma [10]): 154 ng/mL; fold change (FC) [4]: 28.1; Fu (Plasma [11]): 2.2%; remaining at 1 h [12]: 1.8%; Activity [13]: 5.1 µM; Cmax [14]: 1580 ng/mL; remaining at 1 h [15]: 5.3%; AUC [16]: 705 ng·h/mL; Activity [17]: inactive; t1/2 (Plasma [18]): 114 min; CL/F [19]: 894 mL/min/kg; Activity [20]: inactive; Activity [21]: inactive; fold change (FC) [22]: 2.7
O=C(Nc1cccc(C(F)(F)F)n1)c1ccccn1 | > 10000 | – | > 10000 | – | –
Cn1cccc1C(=O)Nc1ccc(Cl)c(Cl)c1 | > 10000 | – | – | – | –
O=C(Nc1cccc(C(F)(F)F)c1)c1ccccn1 | – | 150 | – | 81 | Fu (Plasma [8]): 2.9%; Fu (Plasma [11]): 1.3%; remaining at 1 h [12]: 19%; remaining at 1 h [15]: 26%
O=C(Nc1ccc(F)c(C(F)(F)F)c1)c1ccccn1 | 1500 | 54 | 1000 | 42 | fold change (FC) [2]: 2.7; fold change (FC) [4]: 2.1
O=C(Nc1cccc(OC(F)F)c1)c1ccccn1 | – | 235 | – | 113 | AUC (Plasma [7]): 99 ng·h/mL; Fu (Plasma [8]): 5.8%; Activity [9]: inactive; t1/2 (Brain): 23.4 min; Cmax (Plasma [10]): 188 ng/mL; Fu (Plasma [11]): 4%; remaining at 1 h [12]: 1.4%; Activity [13]: > 10 µM; Cmax [14]: 1680 ng/mL; remaining at 1 h [15]: 2.4%; AUC [16]: 976 ng·h/mL; Activity [17]: inactive; t1/2 (Plasma [18]): 15.6 min; CL/F [19]: 1420 mL/min/kg; Activity [20]: inactive; Activity [21]: inactive
O=C(Nc1ccc(Cl)c(Cl)c1)c1ccccn1 | 1400 | 80 | – | – | –
O=C(Nc1ccc(Cl)c(Cl)c1)c1ccco1 | > 5000 | 135 | – | – | –

Compound | EC50 [1] [nM] | Emax [3] [%] | EC50 [5] [nM] | Emax [6] [%] | other results
O=C(Nc1ccc(Cl)c(Cl)c1)c1ccccc1 | > 10000 | – | – | – | –
O=C(Nc1ccc(Cl)c(Cl)c1)c1ccncn1 | 2800 | 83 | – | – | –
COc1ccc(NC(=O)c2ccccn2)cc1Cl | 1100 | 161 | 740 | 108 | fold change (FC) [2]: 12; fold change (FC) [4]: 7.2
O=C(Nc1ccc(Cl)c(Cl)c1)c1ccc(-c2ccccc2)o1 | > 10000 | – | – | – | –
COc1cc(NC(=O)c2ccccn2)ncn1 | > 10000 | – | > 10000 | – | –
COc1cc(NC(=O)c2ccccn2)ccc1F | 780 | 207 | 370 | 107 | Fu (Plasma [8]): 6.5%; Activity [9]: inactive; fold change (FC) [2]: 26.7; fold change (FC) [4]: 17.5; Fu (Plasma [11]): 5.1%; remaining at 1 h [12]: 6.3%; Activity [13]: inactive; remaining at 1 h [15]: 3%; Activity [17]: inactive; Activity [20]: inactive; Activity [21]: inactive; Activity [22]: inactive
O=C(Nc1ccc2c(c1)OCO2)c1ccccn1 | > 10000 | 90 | 500 | 50 | –
O=C(Nc1ccc(Cl)c(Cl)c1)C1CCCCC1 | > 10000 | – | – | – | –
O=C(Nc1ccccc1)[C@]12C[C@H]1/C(=N\O)c1ccccc1O2 | – | 251 | 2030 | 88 | fold change (FC) [2]: 8.8
O=C(Nc1ccc(Cl)c(C(F)(F)F)c1)c1ccccn1 | 2100 | 47 | 1700 | 41 | fold change (FC) [2]: 2.1; fold change (FC) [4]: 1.8
COc1nc(NC(=O)c2ccccn2)ccc1Cl | > 5000 | 95 | – | – | –
O=C(Nc1cccc(Cl)c1)c1ccco1 | > 5000 | – | – | – | fold change (FC) [4]: 5
O=C(Nc1cccc(OC(F)(F)F)c1)c1ccccn1 | – | 132 | – | 75 | Fu (Plasma [8]): 1.6%; Fu (Plasma [11]): 0.8%; remaining at 1 h [12]: 20%; remaining at 1 h [15]: 22%
COc1cc(NC(=O)c2ccccn2)ccc1C | 560 | 178 | 210 | 121 | fold change (FC) [2]: 35.3; fold change (FC) [4]: 16.8
Cc1cc(NC(=O)c2ccco2)ccc1Br | > 5000 | – | – | – | fold change (FC) [4]: 4.3

— ChEMBL document CHEMBL1158444 (J Med Chem, 2009)
